Data on one molecule can be found in ChEMBL document CHEMBL5038594, “Structural Fine-Tuning of Desmuramylpeptide NOD2 Agonists Defines Their In Vivo Adjuvant Activity” (J Med Chem, 2021).

This assay deals with T1, Nucleotide-binding oligomerization domain-containing protein 1 (Homo sapiens) (UniProt Q9Y239).
T1 sequence (whole entry): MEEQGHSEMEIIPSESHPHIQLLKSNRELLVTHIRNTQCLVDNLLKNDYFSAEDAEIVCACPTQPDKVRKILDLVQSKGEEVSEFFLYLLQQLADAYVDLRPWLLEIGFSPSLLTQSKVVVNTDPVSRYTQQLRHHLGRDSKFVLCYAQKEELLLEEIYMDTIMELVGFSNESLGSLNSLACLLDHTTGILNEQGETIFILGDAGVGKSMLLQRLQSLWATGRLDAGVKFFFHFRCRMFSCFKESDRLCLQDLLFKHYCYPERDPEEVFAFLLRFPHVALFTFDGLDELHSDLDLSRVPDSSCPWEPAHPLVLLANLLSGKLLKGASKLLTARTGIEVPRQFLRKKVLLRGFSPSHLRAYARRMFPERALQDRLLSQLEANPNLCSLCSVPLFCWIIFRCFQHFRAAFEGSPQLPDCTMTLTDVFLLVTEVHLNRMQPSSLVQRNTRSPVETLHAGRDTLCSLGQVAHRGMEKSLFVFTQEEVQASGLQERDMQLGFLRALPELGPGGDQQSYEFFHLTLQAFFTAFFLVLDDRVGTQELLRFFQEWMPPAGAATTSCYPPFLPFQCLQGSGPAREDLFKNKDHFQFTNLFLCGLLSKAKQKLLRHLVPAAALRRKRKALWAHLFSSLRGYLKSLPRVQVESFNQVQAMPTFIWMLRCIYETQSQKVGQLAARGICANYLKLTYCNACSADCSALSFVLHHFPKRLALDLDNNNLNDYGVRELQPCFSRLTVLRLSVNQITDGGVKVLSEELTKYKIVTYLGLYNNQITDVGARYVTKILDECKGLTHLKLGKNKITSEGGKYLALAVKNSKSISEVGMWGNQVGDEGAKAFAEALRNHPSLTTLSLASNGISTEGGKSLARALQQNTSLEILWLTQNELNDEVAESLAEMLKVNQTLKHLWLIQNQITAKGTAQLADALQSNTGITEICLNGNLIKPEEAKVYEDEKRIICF
Kind of assay: Agonist activity at NOD1 in HEK-Blue hNOD2 cells assessed as increase in NFkappaB transactivation-mediated SEAP activity measured after 18 hrs by spectrophotometric method. Type of assay: cell-based. The conditions noted are these: HEK-Blue hNOD1, in the assay text read “HEK-Blue hNOD1 cells” for “HEK-Blue hNOD2 cells”. Put shortly:
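Counter-screen in HEK-Blue NOD1 cells (HEK293 stably expressing human NOD1 plus an NF-κB-inducible SEAP reporter), seeded at 2.5 × 10^5 cells/mL in HEK-Blue detection medium. Compounds at 2 μM versus 0.1% DMSO vehicle, 18 h at 37 °C, 5% CO2. SEAP read as absorbance at 630 nm. Duplicates, at least two independent experiments.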

Active and inactive are the calls of the source. The rule behind the calls is not given here.

Regarding `CCCCCCCCCCCCCCCCCC(=O)Oc1ccc(/C=C/C(=O)NCC(=O)N[C@H](C(=O)N[C@H](CCC(=O)OCC)C(=O)OCC)C(C)C)cc1OC`, the result was inactive.
